Screens: PubChem, The Scripps Research Institute Molecular Screening Center
CHRM4 antagonist: antagonists of human muscarinic M4 receptor (CHRM4); P08173; CHO-hM4 cells, ACh EC80, Fluo-8 calcium fluorescence; inhibition, % at 3 µM; 360,000 tested, 0.73% active; AID 624125;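 active means inhibition above its plate's cutoff, the mean inhibition of sample wells plus 3 SD, cut at about 27% in these data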
Target sequence (P08173 whole entry, looked up): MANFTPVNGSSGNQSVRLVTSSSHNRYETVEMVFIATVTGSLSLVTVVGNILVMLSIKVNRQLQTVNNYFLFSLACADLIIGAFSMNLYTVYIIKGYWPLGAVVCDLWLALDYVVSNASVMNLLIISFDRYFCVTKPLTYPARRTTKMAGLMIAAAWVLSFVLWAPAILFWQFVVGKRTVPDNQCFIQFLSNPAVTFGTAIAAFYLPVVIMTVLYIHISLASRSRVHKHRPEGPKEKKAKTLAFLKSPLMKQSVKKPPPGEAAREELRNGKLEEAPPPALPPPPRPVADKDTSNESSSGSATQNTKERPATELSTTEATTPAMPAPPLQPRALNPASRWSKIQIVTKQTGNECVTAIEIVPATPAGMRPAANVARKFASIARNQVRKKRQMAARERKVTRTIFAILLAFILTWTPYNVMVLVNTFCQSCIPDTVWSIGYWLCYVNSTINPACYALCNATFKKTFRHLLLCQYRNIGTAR
CHRM4 agonist: CHRM4 agonism in calcium assay; P08173; CHO-K1 hM4/Gqi5, Fluo-8 calcium fluorescence; vehicle 0%, full acetylcholine response 100%; activation, % at 3 µM; 360,000 tested, 0.14% active;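 active means activation above the run mean over all test wells plus 3 SD, cut at about 32% in these data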;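 further: peak over basal fluorescence ratio per well then scaled between controls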
M4 PAM: CHRM4 positive allosteric modulation | P08173 | CHO-K1 hM4/Gqi5, Fluo-8 calcium fluorescence, ACh EC20; 0% = ACh EC20, 100% = maximal ACh | activation, % at 3 µM | 360,000 tested, 0.4% active | AID 624126;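 active means activation above its plate's cutoff, the mean activation of sample wells plus 3 SD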
TAAR1 antag: human TAAR1 antagonism | CHO RD-HGA16 TAAR1, Fluo-8 calcium fluorescence, antagonist | inhibition, % at 3 µM | 360,000 tested, 1.5% active | AID 624466;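 active means inhibition above a per-plate cutoff, the mean inhibition of test compounds on that plate plus 3 SD, cut at about 49% in these data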
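Test system: RD-HGA16 CHO cells with stable hTAAR1 and Gα16 / Probe or stimulus: EC80 β-phenethylamine stimulus / Times: seeding 17-24 h prior, 75-min 37 °C, 30-min RT dye loading / Detection: Fluo-8 calcium-sensitive fluorescence / Read-out basis: % inhibition scaled between DMSO and EC80 PEA controls / Repeats: singlicate, one well per test compound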
TAAR1 ag: agonists of human TAAR1 | Q96RJ0 | CHO RD-HGA16 TAAR1, Fluo-8 calcium fluorescence; vehicle wells 0%, saturating PEA agonist 100% | activation, % at 3 µM | 360,000 tested, 0.99% active;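 active means activation above the mean activation of all test compounds in the run plus 3 SD, cut at about 38% in these data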
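test system = CHO RD-HGA16 cells carrying human TAAR1 plus Gα16 | schedule = 17-24 h seeding, 75 min 37 °C dye, 30 min RT | compound dosing = 3 µM single concentration | control set = DMSO and PEA EC100 | replicates = n 1 | signal = Fluo-8 fluorescence, 5 s baseline then 140 s kinetic read | measure = percent activation vs PEA EC100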
Each line names hits and unclear results; the compound was inactive in the other large screens. The list is not random: actives were taken first. Their share in the collection is about 3%.

NCCNC(=O)c1c(O)c2cccc3c2n(c1=O)CCC3	none
c1ccc(CCN2CCN(c3ncnc4c3cnn4-c3ccccc3)CC2)cc1	TAAR1 ag 41
CC(=O)c1cccc(-c2ccnc3c2CC(C(=O)NCc2cccs2)O3)c1 (stereo unspecified)	none
COC(=O)[C@@H](CC(C)C)NS(=O)(=O)N(Cc1ccccc1)[C@@H](CC(C)C)C(=O)OC	TAAR1 antag 50
O=C(CCCN1C(=O)/C(=C/c2ccccc2Cl)SC1=S)NNC(=O)c1cccnc1	none
CC(Oc1ccc(C(C)(C)C)cc1)c1ccnc2nc(/N=C/N(C)C)nn12 (stereo unspecified)	CHRM4 antagonist 44.0
CCCCCCCCCCOC(=O)Cn1c(COc2ccccc2C)[n+](C)c2ccccc21	CHRM4 antagonist 91.8 (no result: TAAR1 antag, TAAR1 ag)
COc1cc(/C=C2\SC(=S)N(NC(=O)c3ccc(O)cc3)C2=O)ccc1O	CHRM4 antagonist 27, CHRM4 agonist 94, TAAR1 ag 57
NC(=O)c1cc([N+](=O)[O-])ccc1NCC1CCCCC1	TAAR1 ag 38
CC(/C=N/NC(=O)c1sc(N)nc1C)=C\c1ccccc1	TAAR1 ag 40
CC1(c2nnnn2-c2ccc3c(c2)OCCO3)CCC(=O)N1CC(F)(F)F (stereo unspecified)	none
CN1CCCCC1CCN1c2ccccc2Sc2ccc(S(C)=O)cc21 (stereo unspecified)	CHRM4 antagonist 88
CC(NC(=O)Nc1ccc([N+](=O)[O-])cc1)C(c1cccs1)N1CCCC1 (stereo unspecified)	CHRM4 agonist 50, TAAR1 ag 48
Cc1ccc(C(=O)N2CCN(c3ccccn3)CC2)cc1C	M4 PAM 15
C=C(CN(C)C)C(=O)c1ccc(OC2OC(COC(C)=O)C(OC(C)=O)C(OC(C)=O)C2OC(C)=O)cc1 (stereo unspecified)	TAAR1 antag 60
O=C(CCN1CCCCCC1)c1ccccc1	none
COc1ccc(S(=O)(=O)Cc2ccc(C(=O)N3CCN(c4cc(C)ccc4C)CC3)o2)cc1	none
O=c1c(-c2ccccc2)c(O)c2cccc3c2n1CCC3	M4 PAM 17.3
COc1cc(/C=N\NC(=O)c2ccc(Cn3nc([N+](=O)[O-])c(Cl)c3C)o2)ccc1O	TAAR1 antag 49
CCOC(=O)c1ccc(NC(=O)c2cccc(S(=O)(=O)N3c4ccccc4CC3C)c2)s1 (stereo unspecified)	TAAR1 antag 63
Cc1ccc(C(=O)N2CCN(c3ccccn3)CC2)cc1Cl	none
COc1ccc(C2CC(=O)C(c3ccc(C(C)=O)cc3)=CN2Cc2ccccc2)cc1 (stereo unspecified)	none (no result: CHRM4 antagonist, CHRM4 agonist, M4 PAM)
CC(C)CC(NC=C1C(=O)OC(C)(C)OC1=O)C(=O)O (stereo unspecified)	M4 PAM 20.8
O=C1C(Cl)=C(Nc2ccc3cn[nH]c3c2)C(=O)c2ccccc21	CHRM4 antagonist 39.1, TAAR1 antag 62.1
CCc1c(C2(O)CCCCC2)[nH]c2cc(C(F)(F)F)ccc12	CHRM4 antagonist 41.6 (no result: TAAR1 antag, TAAR1 ag)
CCC(=O)N1CCCC(C)(C(=O)NS(=O)(=O)c2ccccc2Cl)C1 (stereo unspecified)	none
O=C(CN1CCCCCC1)NN(Cc1ccccc1)c1ccccc1	CHRM4 antagonist 29
CCOCCCNC(=O)C(c1ccc(OC)cc1)N(Cc1cccs1)C(=O)c1ccccn1 (stereo unspecified)	TAAR1 antag 50
CN(C)c1ccc(NC2=C(Cl)C(=O)c3ccccc3C2=O)cc1	CHRM4 antagonist 36.5, TAAR1 antag 66.2
C#CCNC(=O)C[C@H]1C[C@@]2(C(=O)OC)C(=C[C@H](COCc3ccccc3)O[C@@H]2C)N(CCC2=CCCCC2)C1=O	none (no result: CHRM4 antagonist, CHRM4 agonist, M4 PAM)
O=C(NCCSCc1ccccc1)c1ccc(C2SCC(=O)N2Cc2ccccc2)cc1 (stereo unspecified)	CHRM4 antagonist 34.5
Cc1nn(-c2ccccc2)c(C)c1/C=N/n1c(-c2ccc(Cl)cc2)n[nH]c1=S	none
CCCCCCN1C=CC(=C/C=C(\C#N)C(=O)OCC)C=C1	CHRM4 antagonist 36, CHRM4 agonist 253, TAAR1 antag 60, TAAR1 ag 114
COc1ccc(-c2noc(CCC(=O)Nc3cccc(C(=O)NC4CC4)c3)n2)cc1OC	none
O=C(CCS(=O)(=O)c1ccccc1)Nc1ccc(-c2nc3ccccc3s2)cc1	none
CCN(CC)CCOCCOC(=O)C1(c2ccccc2)CCCC1	CHRM4 antagonist 90.8
O=C(Nc1ccncc1)c1ccc(Cl)c(S(=O)(=O)N2CCc3ccccc32)c1	TAAR1 antag 62.9
COc1ccccc1CNC(=O)Nc1nc(C(N)C(C)C)cs1 (stereo unspecified)	none
COc1cccc(-c2c(C(=O)N/N=C(\C)c3ccncc3)nnn2-c2nonc2N)c1	none
O=C(NCCc1c[nH]c2ccccc12)OCCCCOC(=O)NCCc1c[nH]c2ccccc12	CHRM4 antagonist 32, TAAR1 antag 80
CN(c1cccnc1)c1ccc(NC(=O)Cc2c[nH]c3ccccc23)cc1-c1ccc(C(C)(C)C)cc1	none (no result: CHRM4 antagonist, CHRM4 agonist, M4 PAM)
COc1ccc(-c2c(C)oc3c(CN4CCOCC4)c(O)ccc3c2=O)cc1OC	none
C[C@@H]1C=CCCO[C@]12C(=O)N(Cc1ccccc1C(F)(F)F)c1ccccc12	none (no result: CHRM4 antagonist, CHRM4 agonist, M4 PAM)
CC(C)(C)c1ccc(C(=O)N2CCC2(C)C(=O)NCC(F)(F)F)cc1 (stereo unspecified)	none
Cc1cc2c(c(=O)o1)[C@@]1(C(=O)Nc3ccccc31)C1=C(CCCC1=O)O2	none (no result: CHRM4 antagonist, CHRM4 agonist, M4 PAM)
OC(c1cccnc1)c1nc(-c2ccc3c(c2)OCO3)cs1 (stereo unspecified)	none
COC(=O)c1cc2c(c3c4cc(OC)ccc4n(S(=O)(=O)c4ccc(OC)cc4)c13)C(=O)N(Cc1ccc(C(F)(F)F)cc1)C2	none (no result: CHRM4 antagonist, CHRM4 agonist, M4 PAM)
CCOC(=O)[C@H]1[C@H]2COc3ccccc3[C@@H]2N2C(=O)c3cc(OC)c(OC)cc3NC(=O)[C@@]12C	CHRM4 antagonist 35
CC(C(=O)NC(=O)NC1CCCCC1)N1CCN(C(c2ccccc2)c2ccccc2)CC1 (stereo unspecified)	CHRM4 antagonist 37
O=C(Nc1cccc(Cl)c1)NN(c1ccccc1)C1CCS(=O)(=O)C1 (stereo unspecified)	none (no result: CHRM4 antagonist, CHRM4 agonist, M4 PAM)
O=C(/C=C/c1c(F)cccc1Cl)c1ccc(O)cc1	CHRM4 antagonist 39.1
CCCCCCCCSc1nnc(CSc2nc3nc(C)cc(C)n3n2)o1	none
O=C(Nc1nccs1)c1ccc2ccccc2c1	none
CCN(CC)S(=O)(=O)c1ccc2oc(C(=O)N3CCc4ccccc4C3)c(C)c2c1	none (no result: TAAR1 antag, TAAR1 ag)
O=C(C[C@H]1C/C=C\CC[C@H](Cc2ccc(F)cc2)C(=O)O[C@H](c2ccccc2)CNC1=O)N[C@H](CO)Cc1ccccc1	TAAR1 antag 55
CC1(C(=O)NNC(=O)c2cccc([N+](=O)[O-])c2)CC1Br (stereo unspecified)	M4 PAM 15.8
CCCN1C=CC(=CC=C(C#N)C#N)C=C1	none
COC(=O)C1CCN(C2CN(Cc3ccc(F)cc3)S(=O)(=O)C2)CC1 (stereo unspecified)	none
C[C@H]1CN([C@@H](C)CO)S(=O)(=O)c2ccc(Br)cc2O[C@H]1CN(C)C(=O)Cc1ccncc1	none
